According to the EternaBench riboswitch data:

System: MS2 coat protein
Experiment: apparent Kd, MS2 coat protein; higher = weaker binding; RNA-MaP array
How it was run: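 Apparent Kd values come from the median of binding-curve fits to single clusters. To obtain them, designed RNAs transcribed on an Illumina sequencing chip from sequenced DNA templates were incubated at room temperature with fluorescently labeled MS2 coat protein at 1.5 nM to 3 μM, with or without input ligand, for 0.8–1.5 h at the lowest and 10–20 min at the highest concentrations. Designs measured on fewer than 10 clusters were excluded.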

[1] = designed as: ON switch for flavin mononucleotide, no ligand
[2] = ligand present: flavin mononucleotide, designed as: ON switch for flavin mononucleotide
[3] = designed as: OFF switch for flavin mononucleotide, no ligand
[4] = ligand present: flavin mononucleotide, designed as: OFF switch for flavin mononucleotide

“AGAAAGAAUCAGAAGGCAGAGAUGUCUAUCUACUGAGGAUAUGAAUGACAUGAGGAUCACCCAUGUUGUCAGGCCAGGCCCAAC” was tested. Which “apparent Kd” value [1] did it give?
Its value is 7.78 nM.

And the “apparent Kd” value [2]?
Its value is 9.75 nM.

How did the “apparent Kd” value [3] turn out when “GGUUCCGCUAAGGUGAAACAUGAGGAUCACCCAUGUCAAUCUGAGGAUAUUUAUCUCGACGAGGCAAAGAAGGCAGACUCGCGG” was run?
Its value is 9.53 nM.

What about the “apparent Kd” value [4] of the same sequence?
The value was 14.8 nM.

For “UGUGCCUAGUAGAAGGCGCCGACUCGCUCACGGCGAGGAUAUACUACUCAGGGCACAUGAGGAUCACCCAUGUGUGAUUCGUAA”, which “apparent Kd” value [3] is on record?
Its value is 103 nM.

What about the “apparent Kd” value [4] of the same sequence?
Its value is 23.1 nM.

Which results are given for “CUACCUACAGGAUAUACAUGAGGAUCACCCAUGUUUCAACGUGGAACAGGUUGAACAUGUAGAAGGGAAUCGUU”?
apparent Kd [3]: 20.4 nM; apparent Kd [4]: 17.2 nM

How did the “apparent Kd” value [3] turn out when “GGGAUACAUGAGGAUCACCCAUGUCAGGAUAUCUUUUACCGGCACGACAAUCAUAUGAAGAGAAGGGACUAUAU” was run?
Its value is 35 nM.

And the “apparent Kd” value [4]?
The value was 31.9 nM.

For “AUCGCGACAGGAUAUACAUGAGGAUCACCCAUGUUGAUGAGCGAGCAUCGGACUGAGAGUAGAAGGGUCGGCUC”, which “apparent Kd” value [3] is on record?
The value was 9.26 nM.

And the “apparent Kd” value [4]?
Its value is 9.04 nM.

With “AUCCGUGCAGCAAAUGGAGUGACAUGAGGAUCACCCAUGUAUGAGGAUAUGGCUCCGCCAGGGUACCAGAAGGCAUAAGGGAGG” as the sequence, how does the “apparent Kd” value [1] read?
The value was 908 nM.

What about the “apparent Kd” value [2] of the same sequence?
The value was 627 nM.

Which “apparent Kd” value [3] does the source give for “UCGAGUACGGUGAGGAUAUCAUGAGGAUUACUACAAGAGAAGGCACAUGAGGAUCACCCAUGUGGCGACCAUUC” here?
The value was 6.28 nM.

What about the “apparent Kd” value [4] of the same sequence?
The value was 6.32 nM.

“AAUACACUUGAGAAGGCCCAAACAUGAGGAUCACCCAUGUGACAUGUAAUCGCCGCGAAUGGAAGGGAGGAUAUCAGAAUCCAC” was tested. Which “apparent Kd” value [1] did it give?
The value was 16.2 nM.

And the “apparent Kd” value [2]?
Its value is 17.5 nM.

Which results are given for “GCCGACCUCACAUGAGGAUCACCCAUGUGCCGGAAACUACUGAGAAGGGCUCUAAUUCCAGGCGAGCAGGAUAUCAUAAAAUAG”?
apparent Kd [1]: 17.4 nM; apparent Kd [2]: 8.78 nM

With “CACCCAACUAUACAUGAGGAUCACCCAUGUUGAAAGUGCAACAGAAGGCCCUACUAAUAUAGGAGGGAGGAUAUGUGAACCGAA” as the sequence, how does the “apparent Kd” value [1] read?
Its value is 62.5 nM.

And the “apparent Kd” value [2]?
The value was 11.4 nM.

What does the source list for “GGACAACAUGAGGAUCACCCAUGUCCUGAUACCAGUCAGCGCAGUGACCCUUGGCAGCAGACGGAUACGAAAUAACUGAGAGAUA”?
apparent Kd (designed as: ON switch for theophylline, no ligand): 40.6 nM; apparent Kd (ligand present: theophylline, designed as: ON switch for theophylline): 42.1 nM

What does the source list for “AAGAACCAGAUAGGAUAUCCGUUUAAAUCACAAGGAGAAGGAUCAAAUACAAAACAUGAGGAUCACCCAUGUGGAAGAUAGCUA”?
apparent Kd [1]: 33.2 nM; apparent Kd [2]: 18.7 nM

For “UCUUUAAGCACAGGAUAUUGGUACAUGAGGAUCACCCAUGUGGAUCGUACUACCUCUCCACCGGACAAGAAGGGUGCGCCUACG”, which “apparent Kd” value [1] is on record?
The value was 172 nM.

What about the “apparent Kd” value [2] of the same sequence?
The value was 125 nM.

With “GUCAUGUCAGGAUAUCGUUCGGAGUGCGAUUCCCUCUGCCGCGAGAAGGGACAUGAGGAUCACCCAUGUUCGAA” as the sequence, how does the “apparent Kd” value [3] read?
Its value is 16.8 nM.

And the “apparent Kd” value [4]?
Its value is 43.7 nM.

For “AAGAGUGUGAGAGGAUAUGCUUACCCAUAUCACAUGAGGAUCACCCAUGUCGGCGAUUGUAUUAUGCAGAAGGCUCAAGGACUC”, which “apparent Kd” value [1] is on record?
The value was 18.3 nM.

And the “apparent Kd” value [2]?
The value was 9.8 nM.

How did the “apparent Kd” value [3] turn out when “CCAGUUACCAGAGGAUAUGAUUCCAGAGUUAAGGGUAUUCACAUGAGGAUCACCCAUGUGCUCCUUCAGAAGGCUGAUAACCCG” was run?
The value was 39.8 nM.

And the “apparent Kd” value [4]?
Its value is 49.4 nM.

How did the “apparent Kd” value (designed as: ON switch for tryptophan, no ligand) turn out when “UCUCACAUGAGGAUCACCCAUGUGUGCGGUCGAGGACCGGUACGGCCGCCACUCGAAUCCUUCCGCGAGAAGAUUGUACGACGGC” was run?
Its value is 76.2 nM.

And the “apparent Kd” value (ligand present: tryptophan, designed as: ON switch for tryptophan)?
The value was 65.2 nM.

“UGCUUAAGACAGAAGGGCGUUCCGGAUGGUACCGCAGGAUAUGUCAACAUGAGGAUCACCCAUGUUACUAGCUAUGUUUCAAUU” was tested. Which “apparent Kd” value [1] did it give?
The value was 9.97 nM.

And the “apparent Kd” value [2]?
The value was 6.09 nM.

For “GCUGAUCAACCCUAGGAUAUCACCCAUACCACAUGAGGAUCACCCAUGUCGGGUUGCUAUGUGGCUGAGAAGGAGGUGCACUAUAC”, which “apparent Kd” value [1] is on record?
The value was 23 nM.

And the “apparent Kd” value [2]?
The value was 8.76 nM.

Which “apparent Kd” value [3] does the source give for “AAAAGUACAGGAUAUACAUGAGGAUCACCCAUGUCAGAAUAUAAUGAUAAGAAACUGAGUAGAAGGGUAACGAG” here?
The value was 28.6 nM.

What about the “apparent Kd” value [4] of the same sequence?
Its value is 20.3 nM.

What does the source list for “ACCUGGUGUAAGAAGGAGCAGAUAUAACGGUCGCUAGGAUAUUACCCUUCAAAAUGGGAUCUCACAUGAGGAUCACCCAUGUUA”?
apparent Kd [3]: 143 nM; apparent Kd [4]: 218 nM

How did the “apparent Kd” value [3] turn out when “GUACAGGAAGGAUAUACCAGGUAAGUUAAGUUUUCACAUUGACAUGAGGAUCACCCAUGUAGAAGGUCCCUAUA” was run?
The value was 36.7 nM.

What about the “apparent Kd” value [4] of the same sequence?
The value was 31.7 nM.

Which results are given for “UACCGGGCGAUAGGAUAUAUCAGUUACUUCACAUGAGGAUCACCCAUGUUACCCGUGGAAAGUUGAUAGAAGGAUCCAGCUCCA”?
apparent Kd [3]: 44.8 nM; apparent Kd [4]: 41.2 nM

Which “apparent Kd” value [3] does the source give for “UGGGAGUGAGGAUAUGUAUAUCUCAGGGCCGAGGAGAUGAAACAGAAGGCACAUGAGGAUCACCCAUGUUAUGA” here?
Its value is 25.3 nM.

And the “apparent Kd” value [4]?
The value was 29.9 nM.

Which results are given for “CUGAACUAAGGAUAUACGGCCCUCAAUUAUAAUUCUGUGAAACAUGAGGAUCACCCAUGUAGAAGGUAGUCGAC”?
apparent Kd [3]: 14.1 nM; apparent Kd [4]: 18.1 nM

For “UAAUAGAUUACGGCCGCCACUGAAGUGGACUUUAUGAGCAGGAUUCACAUGAGGAUCACCCAUGUCAGGACCGGGUACGUCCAUA”, which “apparent Kd” value (designed as: OFF switch for tryptophan, no ligand) is on record?
The value was 39.2 nM.

And the “apparent Kd” value (ligand present: tryptophan, designed as: OFF switch for tryptophan)?
The value was 45.4 nM.
